Measured values as given in ChEMBL document CHEMBL1134307, “trans-4-[4-(Methoxyphenyl)cyclohexyl]-1-arylpiperazines: a new class of potent and selective 5-HT(1A) receptor ligands as conformationally constrained analogues of 4-[3-(5-methoxy-1,2,3,4-tetrahydronaphthalen-1-yl)propyl]-1-arylpiperazines” (J Med Chem, 2001).

How the values were obtained:
[1] = target: T1, 5-hydroxytryptamine receptor 1A (Rattus norvegicus, UniProt P19327); experiment: Binding was determined on 5-hydroxytryptamine 1A receptor in rat hippocampal membranes; format: cell membranes, Hippocampus
T1 sequence (P19327 whole entry): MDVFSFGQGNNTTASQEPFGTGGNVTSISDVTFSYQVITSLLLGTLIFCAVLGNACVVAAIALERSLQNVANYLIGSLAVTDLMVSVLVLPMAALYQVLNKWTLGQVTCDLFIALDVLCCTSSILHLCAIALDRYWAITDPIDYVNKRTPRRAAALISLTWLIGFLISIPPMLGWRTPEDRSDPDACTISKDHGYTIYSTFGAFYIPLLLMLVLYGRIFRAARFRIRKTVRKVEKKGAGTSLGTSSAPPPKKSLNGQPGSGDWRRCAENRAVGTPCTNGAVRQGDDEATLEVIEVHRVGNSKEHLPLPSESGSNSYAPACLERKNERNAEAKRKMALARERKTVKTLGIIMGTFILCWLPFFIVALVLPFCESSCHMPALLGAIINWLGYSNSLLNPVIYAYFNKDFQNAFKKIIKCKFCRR
Procedure, shortened: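 Hippocampus from male Wistar Hannover rats, homogenized in 50 mM Tris pH 7.6, washed, and preincubated 10 min at 37 °C. Ki given as mean ± SEM.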

[2] = target: T2, Alpha-1A adrenergic receptor (Homo sapiens, UniProt P35348); experiment: Binding affinity was determined on human cloned Alpha-1A adrenoceptor
T2 sequence (P35348 whole entry): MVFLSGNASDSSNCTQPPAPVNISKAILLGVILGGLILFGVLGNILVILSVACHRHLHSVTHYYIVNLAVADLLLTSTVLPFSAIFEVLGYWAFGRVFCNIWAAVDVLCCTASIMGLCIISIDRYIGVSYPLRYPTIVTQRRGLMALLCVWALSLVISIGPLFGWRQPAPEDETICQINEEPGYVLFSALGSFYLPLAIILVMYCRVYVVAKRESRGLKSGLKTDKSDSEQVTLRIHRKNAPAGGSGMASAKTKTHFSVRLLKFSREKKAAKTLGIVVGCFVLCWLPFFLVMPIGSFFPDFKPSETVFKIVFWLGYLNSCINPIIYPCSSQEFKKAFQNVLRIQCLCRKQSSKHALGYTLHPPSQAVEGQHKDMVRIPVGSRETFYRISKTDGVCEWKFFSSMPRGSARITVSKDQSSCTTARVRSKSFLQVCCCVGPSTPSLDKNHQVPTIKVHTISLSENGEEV
Procedure, shortened: (§1)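 Membranes from CHO cells stably expressing each human α1-adrenoceptor subtype, incubated in 50 mM Tris pH 7.4 with 0.2 nM [3H]prazosin and competing drugs (1 pM–10 µM), 30 min at 25 °C. Nonspecific binding with 10 µM phentolamine. Stopped with ice-cold Tris and filtration through 0.2% PEI-pretreated filters.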

[3] = target: T3, Alpha-1D adrenergic receptor (Homo sapiens, UniProt P25100); experiment: Binding affinity towarda alpha-1D adrenergic receptor; procedure, shortened: as §1
T3 sequence (P25100 whole entry): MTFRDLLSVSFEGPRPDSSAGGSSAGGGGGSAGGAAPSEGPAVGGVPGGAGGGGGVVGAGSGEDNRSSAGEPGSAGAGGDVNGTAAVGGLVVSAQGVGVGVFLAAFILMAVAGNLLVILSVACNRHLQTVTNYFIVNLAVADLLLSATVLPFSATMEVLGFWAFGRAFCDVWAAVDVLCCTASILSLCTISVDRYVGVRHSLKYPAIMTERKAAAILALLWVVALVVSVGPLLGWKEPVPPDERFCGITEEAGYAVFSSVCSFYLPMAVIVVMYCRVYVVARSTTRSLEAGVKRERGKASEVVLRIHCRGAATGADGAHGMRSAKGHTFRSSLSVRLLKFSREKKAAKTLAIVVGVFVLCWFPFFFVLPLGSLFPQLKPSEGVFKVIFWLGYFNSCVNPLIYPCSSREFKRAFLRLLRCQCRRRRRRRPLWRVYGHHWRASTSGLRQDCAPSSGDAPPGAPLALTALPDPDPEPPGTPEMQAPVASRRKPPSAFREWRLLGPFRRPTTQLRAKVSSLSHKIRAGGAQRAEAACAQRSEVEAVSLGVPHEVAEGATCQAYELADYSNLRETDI

SMILES | Ki [1] [nM] | Ki [2] [nM] | Ki [3] [nM]
COc1cccc(C2CCC(NCCOc3ccccn3)CC2)c1 (stereo in doubt) | 17 | 201 | 142
COc1cccc2c(CCCN3CCN(c4ccccn4)CC3)cccc12 | 0.38 | 1.62 | 12.6
COc1cccc2c1CCCC2CCCNCCOc1ccccn1 (stereo unspecified) | 0.54 | 0.55 | 12.7
COc1cccc(C2CCC(N3CCN(c4ccccn4)CC3)CC2)c1 (trans isomer) | 0.028 | 33 | 118
COc1cccc(C2CCC(N3CCN(c4ccccc4OC)CC3)CC2)c1 (stereo in doubt; trans) | 0.02 | 4.98 | 4.49
COc1cccc2c(CCCNCCOc3ccccn3)cccc12 | 0.19 | 14.6 | 83.2
COc1cccc2c1CCCC2CCCN1CCN(c2ccccn2)CC1 (stereo unspecified) | 0.48 | 0.33 | 5.95
